≈ marks a conversion by molar mass, not a printed value. Calls of active or inactive are those of the source. No cut-off for these calls is given here.
Experiments:
[1] = system: Staphylococcus epidermidis; assay: Antibacterial activity against methicillin resistant Staphylococcus epidermidis RP62A by CLSI M11-A7 protocol based method; format: functional
Outline: (§1)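 Broth MIC by a previously described standard protocol; MIC is the lowest concentration giving complete growth inhibition. Compounds were dosed from DMSO stocks with final DMSO below 0.5%. Each experiment was repeated at least three times in duplicate.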

Staphylococcus aureus = assay: Antibacterial activity against methicillin-resistant Staphylococcus aureus ATCC 33591 by CLSI M11-A7 protocol based method; format: functional; outline: as §1
Clostridioides difficile [2] = assay: Antibacterial activity against Clostridium difficile UK6 by CLSI M11-A7 protocol based method; format: functional
Outline: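 C. difficile UK6 MICs followed CLSI media and methods for anaerobe susceptibility testing. MIC was taken as the lowest concentration giving complete growth inhibition. DMSO stocks were used, with final DMSO below 0.5%. Runs were repeated at least three times, in duplicate each time.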

Enterococcus faecalis = assay: Antibacterial activity against vancomycin resistant Enterococcus faecalis ATCC 700802 by CLSI M11-A7 protocol based method; format: functional; outline: as §1
[3] = Selectivity index, ratio of IC50 for HEK293 cells to MIC for Clostridium difficile UK6; format: toxicity; conditions: human, read-out: Selectivity Index
[4] = Selectivity index, ratio of IC50 for human HepG2 cells to MIC for Clostridium difficile UK6; format: toxicity; conditions: read-out: Selectivity Index
HepG2 = assay: Cytotoxicity against human HepG2 cells assessed as reduction in cell viability after 24 hrs by MTT assay; format: cell-based; conditions: HepG2, 24 h
Outline: (§2)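 Cells were grown in DMEM with 10% FBS and 1% penicillin/streptomycin at 37°C, 5% CO2, then seeded at 10^4 cells/well overnight. They were exposed to 128 to 0.125 µg/ml compound, or 1% DMSO control, for 24 h at 37°C. MTT was added for 4 h, formazan dissolved in DMSO for 15 min, and A540 read. IC50 was relative to control-treated cells, in three replicates.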

HEK-293T = assay: Cytotoxicity against HEK293T cells assessed as reduction in cell viability after 24 hrs by MTT assay; format: cell-based; conditions: Homo sapiens; outline: as §2
Clostridioides difficile [5] = assay: Antibacterial activity against Clostridium difficile UK6 infected in C57BL/6 mouse assessed as decrease in diarrhea at 50 mg/kg, po bid via gavage for 5 days starting from 4 hrs post challenge measured after 2 days relative to control; format: functional; set-up: scale not given: the % may be the effect or the level left
Outline: (§3)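 Female 6-week C57BL/6 mice (n=10 per group) were antibiotic-pretreated, given clindamycin, then gavaged with 10^6 CFU UK6 spores. Compound was given at 50 mg/kg by gavage at 4 h post-challenge, then twice daily for five days. Mice were checked daily for five days. Percent diarrhea is mice with diarrhea divided by mice in the group, compared by Pearson chi-square.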

Clostridioides difficile [6] = assay: Antibacterial activity against Clostridium difficile UK6 infected in C57BL/6 mouse assessed as decrease in bacterial count in feces at 50 mg/kg, po bid via gavage for 5 days starting from 4 hrs post challenge measured after 5 days by serial dilution method relative to control; format: functional
Outline: (§4)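 Female 6-week C57BL/6 mice (n=10 per group) got an antibiotic cocktail in drinking water for 5 days and autoclaved water for 2 days. Clindamycin 10 mg/kg ip followed one day before gavage of 10^6 CFU UK6 spores. Dosing was 50 mg/kg by gavage at 4 h, then twice daily for five days. Feces from days 1, 3 and 5 were ethanol-shocked, serially diluted and plated anaerobically 48 h. Counts are CFU/g, triplicate plates.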

Mus musculus [7] = assay: Toxicity in C57BL/6 mouse assessed as diarrhea at 50 mg/kg, po bid via gavage for 5 days starting from 4 hrs post challenge measured; format: organism-based; conditions: in vivo
Outline: (§5)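 Uninfected female 6-week C57BL/6 mice (n=5) received 50 mg/kg by gavage on the infected group's schedule: at 4 h, then twice daily for five days. They were monitored daily for five days for weight change, survival, diarrhea and other disease signs.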

Clostridioides difficile [8] = assay: Antibacterial activity against Clostridium difficile UK6 infected in C57BL/6 mouse assessed as decrease in diarrhea at 50 mg/kg, po bid via gavage for 5 days starting from 4 hrs post challenge measured daily during compound dosing; format: functional, organism-based; outline: as §3
Clostridioides difficile [9] = assay: Antibacterial activity against Clostridium difficile UK6 infected in C57BL/6 mouse assessed as decrease in bacterial count in feces at 50 mg/kg, po bid via gavage for 5 days starting from 4 hrs post challenge by serial dilution method relative to control; format: functional; set-up: scale not given: the % may be the effect or the level left; outline: as §4
Mus musculus [10] = assay: Toxicity in C57BL/6 mouse assessed as development of Clostridium difficile infection symptoms at 50 mg/kg, po bid via gavage for 5 days starting from 4 hrs post challenge measured; format: organism-based; conditions: in vivo; outline: as §5
Clostridioides difficile [11] = assay: Antibacterial activity against Clostridium difficile UK6 infected in C57BL/6 mouse assessed as increase in mouse survival at 50 mg/kg, po bid via gavage for 5 days starting from 4 hrs post challenge measured from day 3 to 5 during compound dosing relative to control; format: functional
Outline: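 Female C57BL/6 mice (6 weeks) received a six-antibiotic cocktail in drinking water for 5 days, then autoclaved water for 2 days and clindamycin 10 mg/kg ip on day −1. On day 0 they were challenged by gavage with 10^6 CFU UK6 spores. Compound was given by gavage at 50 mg/kg 4 h post-challenge, then twice daily from day 1 for five days. Survival was monitored daily versus an untreated infected group (n=10 per group).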

Structure (SMILES) | MIC [1] | MIC (Staphylococcus aureus) | MIC (Clostridioides difficile [2]) | MIC (Enterococcus faecalis) | other results
COc1cc2nccc(Nc3ccc(F)c(Cl)c3)c2cc1OCCOc1ccccc1 | 3 µg/mL (≈ 6.84 µM) | 3 µg/mL (≈ 6.84 µM) | 4 µg/mL (≈ 9.11 µM) | 3 µg/mL (≈ 6.84 µM) | –
CCCCCCCCCC(=O)N[C@@H](Cc1c[nH]c2ccccc12)C(=O)N[C@@H](CC(N)=O)C(=O)N[C@@H](CC(=O)O)C(=O)N[C@@H]1C(=O)NCC(=O)N[C@@H](CCCN)C(=O)N[C@@H](CC(=O)O)C(=O)N[C@H](C)C(=O)N[C@@H](CC(=O)O)C(=O)NCC(=O)N[C@H](CO)C(=O)N[C@@H]([C@H](C)CC(=O)O)C(=O)N[C@@H](CC(=O)c2ccccc2N)C(=O)O[C@@H]1C [DAPTOMYCIN] | 0.5 µg/mL (≈ 0.309 µM) | 0.5 µg/mL (≈ 0.309 µM) | – | 1 µg/mL (≈ 0.617 µM) | –
COc1cc2nccc(Nc3ccc(C(F)(F)F)cc3)c2cc1OCc1ccc(C(F)(F)F)cc1 | 3 µg/mL (≈ 6.09 µM) | 0.75 µg/mL (≈ 1.52 µM) | 2 µg/mL (≈ 4.06 µM) | 0.75 µg/mL (≈ 1.52 µM) | selectivity ratio [3]: 15; selectivity ratio [4]: 15; IC50 (HepG2): 70.7 µM; IC50 (HEK-293T): 58.1 µM
COc1cc2nccc(Nc3ccc(F)c(Cl)c3)c2cc1OCc1ccc(C(F)(F)F)cc1 | 3 µg/mL (≈ 6.29 µM) | 1.5 µg/mL (≈ 3.15 µM) | 4 µg/mL (≈ 8.39 µM) | 1.5 µg/mL (≈ 3.15 µM) | –
CN[C@H](CC(C)C)C(=O)N[C@H]1C(=O)N[C@@H](CC(N)=O)C(=O)N[C@H]2C(=O)N[C@H]3C(=O)N[C@H](C(=O)N[C@H](C(=O)O)c4cc(O)cc(O)c4-c4cc3ccc4O)[C@H](O)c3ccc(c(Cl)c3)Oc3cc2cc(c3O[C@@H]2O[C@H](CO)[C@@H](O)[C@H](O)[C@H]2O[C@H]2C[C@](C)(N)[C@H](O)[C@H](C)O2)Oc2ccc(cc2Cl)[C@H]1O [VANCOMYCIN] | – | – | 0.5 µg/mL (≈ 0.345 µM) | – | –
COc1cc2nccc(Nc3ccc(F)c(Cl)c3)c2cc1OCc1ccc(C(C)C)cc1 | 6 µg/mL (≈ 13.3 µM) | 1.5 µg/mL (≈ 3.33 µM) | 1 µg/mL (≈ 2.22 µM) | 3 µg/mL (≈ 6.65 µM) | selectivity ratio [3]: > 60; Activity (Clostridioides difficile [5]): 32%; fold change (FC) (Clostridioides difficile [6]): 14; Activity (Mus musculus [7]): Non-Toxic; Activity (Clostridioides difficile [8]): Active; selectivity ratio [4]: > 60; Activity (Clostridioides difficile [9]): >80%; Activity (Mus musculus [10]): Non-Toxic; IC50 (HepG2): 148 µM; IC50 (HEK-293T): 146 µM; Activity (Clostridioides difficile [11]): 20%
COc1cc2nccc(Nc3ccc(F)c(Cl)c3)c2cc1OCc1ccccc1C | 3 µg/mL (≈ 7.09 µM) | 1.5 µg/mL (≈ 3.55 µM) | 8 µg/mL (≈ 18.9 µM) | 1.5 µg/mL (≈ 3.55 µM) | –
COc1cc2nccc(Nc3cccc(C(F)(F)F)c3)c2cc1OCc1ccc(C(F)(F)F)cc1 | 6 µg/mL (≈ 12.2 µM) | 3 µg/mL (≈ 6.09 µM) | 4 µg/mL (≈ 8.12 µM) | 3 µg/mL (≈ 6.09 µM) | –
COc1cc2nccc(Nc3ccc(C)cc3)c2cc1OCc1ccc(C(F)(F)F)cc1 | 3 µg/mL (≈ 6.84 µM) | 3 µg/mL (≈ 6.84 µM) | 4 µg/mL (≈ 9.12 µM) | 3 µg/mL (≈ 6.84 µM) | –
COc1cc2nccc(Nc3ccc(C)cc3)c2cc1OCc1ccc(C)cc1 | – | 12 µg/mL (≈ 31.2 µM) | > 16 µg/mL | – | –

Reference: ChEMBL document CHEMBL4118238, “Facilely accessible quinoline derivatives as potent antibacterial agents” (Bioorg Med Chem, 2018)
